In ChEMBL document CHEMBL3616462, “Synthesis and antiviral activity of maleopimaric and quinopimaric acids' derivatives” (Bioorg Med Chem, 2015):

Columns and labels:
[1] = Antiviral activity against Influenza A virus (A/Viet Nam/1203/2004(H5N1)) infected in MDCK cells; format: functional, cell-based
unidentified adenovirus = assay: Antiviral activity against Adenovirus Chicago 65089 infected in human A549 cells; format: functional, organism-based; conditions: Chicago 65089, A549
[2] = Cytotoxicity against human rhinovirus 2 infected MDCK cells; format: cell-based, Canis lupus familiaris; conditions: dog, MDCK cells infected with human rhinovirus 2
[3] = Toxicity against human Huh7ET cells assessed as reduction in beta-actin RNA levels at 20 uM; format: cell-based, Huh-7; conditions: Huh7ET cells, values are per cent of control
Procedure, shortened: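 HCV RNA replicon assay in Huh7 ET cells. Compounds were added in triplicate at a single concentration of 20 µM. Cytotoxicity was read as β-actin RNA as % of control, alongside HCV RNA-derived luciferase activity. Interferon-α (2 IU/mL) was the positive control.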

[4] = Antiviral activity against Influenza A virus (A/Brisbane/10/2007(H3N2)) infected in MDCK cells; format: functional, cell-based
[5] = Selectivity index, ratio of toxicity against human Huh7ET cells assessed as reduction in beta-actin RNA levels at 20 uM to antiviral activity against HCV infected in human Huh7ET cells assessed as reduction in HCV RNA-derived luciferase activity at 20 uM by luciferase reporter gene assay; format: cell-based, Huh-7; conditions: read-out: Selectivity Index
Procedure, shortened: (§1)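 HCV RNA replicon assay in Huh7 ET cells. Compounds were added in triplicate at a single concentration of 20 µM. Antiviral activity was read as HCV RNA-derived luciferase signal, expressed as % of control. Toxicity was read as β-actin RNA, % of control. SI = toxicity/antiviral activity. Interferon-α (2 IU/mL) was the positive control.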

[6] = Cytotoxicity against Influenza A virus (A/Brisbane/10/2007(H3N2)) infected MDCK cells; format: cell-based, Canis lupus familiaris; conditions: dog
[7] = Selectivity index, ratio of CC50 for Influenza A virus (A/Viet Nam/1203/2004(H5N1)) infected MDCK cells to EC50 for antiviral activity against Influenza A virus (A/Viet Nam/1203/2004(H5N1)) infected in MDCK cells; format: toxicity, cell-based; conditions: dog; read-out: Ratio CC50/EC50
[8] = Selectivity index, ratio of CC50 for Influenza B virus (B/Florida/4/2006) infected MDCK cells to EC50 for antiviral activity against Influenza B virus (B/Florida/4/2006) in MDCK cells; format: toxicity, cell-based; conditions: dog; read-out: Ratio CC50/EC50
[9] = Antiviral activity against Influenza A virus (A/California/07/2009(H1N1)) infected in MDCK cells; format: functional, cell-based
[10] = Antiviral activity against SARS coronavirus Urbani infected in African green monkey Vero 76 cells; format: functional, cell-based; conditions: Severe acute respiratory syndrome-related coronavirus
[11] = Cytotoxicity against HBV infected human HepG2(2.2.15) cells; format: cell-based; conditions: HBV infected HepG2(2.2.15) cells
Procedure, shortened: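 Toxicity was measured on confluent 2.2.15 cells alongside the primary anti-HBV assay. CC50 is given in µM.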

[12] = Selectivity index, ratio of CC50 for Influenza A virus (A/Brisbane/10/2007(H3N2)) infected MDCK cells to EC50 for antiviral activity against Influenza A virus (A/Brisbane/10/2007(H3N2)); format: toxicity, cell-based; conditions: dog; read-out: Ratio CC50/EC50
Hepatitis B virus = assay: Antiviral activity against HBV infected in human HepG2(2.2.15) cells; format: functional, organism-based
Procedure, shortened: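 Primary anti-HBV screen in confluent 2.2.15 cells, run alongside a toxicity assay in the same cells. Compounds were supplied as DMSO solutions.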

[13] = Cytotoxicity against Influenza A virus (A/California/07/2009(H1N1)) infected MDCK cells; format: cell-based, Canis lupus familiaris; conditions: dog
[14] = Selectivity index, ratio of CC50 for human rhinovirus 2 infected MDCK cells to EC50 for antiviral activity against human rhinovirus 2 infected in MDCK cells; format: toxicity, cell-based; conditions: dog, MDCK cells infected with human rhinovirus 2; read-out: Ratio CC50/EC50
[15] = Cytotoxicity against Influenza B virus (B/Florida/4/2006) infected MDCK cells; format: cell-based, Canis lupus familiaris; conditions: dog
Hepatitis C virus = assay: Antiviral activity against HCV infected in human Huh7ET cells assessed as reduction in HCV RNA-derived luciferase activity at 20 uM by luciferase reporter gene assay; format: functional, Hepacivirus hominis; conditions: Huh-7; procedure, shortened: as §1
[16] = Cytotoxicity against HPV11 infected PHK cells epithelial raft cultures by standard AACF screening assay; format: cell-based; conditions: human
rhinovirus A2 = assay: Antiviral activity against human rhinovirus 2 infected in MDCK cells; format: functional, organism-based; conditions: Rhinovirus A
[17] = Cytotoxicity against SARS coronavirus Urbani infected African green monkey Vero 76 cells; format: cell-based; conditions: chlorocebus sabaeus, Vero 76 cells infected with SARS coronavirus Urbani
Influenza B virus = assay: Antiviral activity against Influenza B virus (B/Florida/4/2006) in MDCK cells; format: functional, cell-based; conditions: B/Florida/4/2006, MDCK
[18] = Cytotoxicity against Adenovirus Chicago 65089 infected human A549 cells; format: cell-based; conditions: A549 cells infected with Adenovirus Chicago 65089
Procedure, shortened: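 Respiratory-virus panel screen on A-549 cells, with compounds supplied as DMSO solutions. CC50 is the cell inhibitory concentration at the 50% endpoint, in µM.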

[19] = Cytotoxicity against Influenza A virus (A/Viet Nam/1203/2004(H5N1)) infected MDCK cells; format: cell-based, Canis lupus familiaris; conditions: dog
human papillomavirus 11 = assay: Antiviral activity against HPV11 infected in PHK cells epithelial raft cultures by standard AACF screening assay; format: functional, organism-based; conditions: human papillomavirus 11, PHK
[20] = Selectivity index, ratio of CC50 for Adenovirus Chicago 65089 infected human A549 cells to EC50 for antiviral activity against Adenovirus Chicago 65089 infected in human A549 cells; format: toxicity, cell-based; conditions: A549 cells infected with Adenovirus Chicago 65089, read-out: Ratio CC50/EC50
[21] = Selectivity index, ratio of CC50 for HPV11 infected PHK cells epithelial raft cultures by standard AACF screening assay to EC50 for HPV11 infected in PHK cells epithelial raft cultures by standard AACF screening assay
[22] = Selectivity index, ratio of CC50 for Influenza A virus (A/California/07/2009(H1N1)) infected MDCK cells to EC50 for antiviral activity against Influenza A virus H1N1 (A/California/07/2009(H1N1)) infected in MDCK cells; format: toxicity, cell-based; conditions: dog; read-out: Ratio CC50/EC50
[23] = Selectivity index, ratio of CC50 for ARS coronavirus Urbani infected African green monkey Vero 76 cells to EC50 for antiviral activity against ARS coronavirus Urbani infected in African green monkey Vero 76 cells; format: toxicity, cell-based; conditions: Vero 76 cells infected with SARS coronavirus Urbani, read-out: Ratio CC50/EC50

| SMILES | EC50 [1] | EC50 (unidentified adenovirus) | CC50 [2] | response, % of control at 20 µM [3] | selectivity ratio at 20 µM [5] | selectivity ratio [7] | selectivity ratio [8] | EC50 [10] | CC50 [11] | EC50 (Hepatitis B virus) | EC90 (Hepatitis B virus) | CC50 [15] | inhibition at 20 µM (Hepatitis C virus) | CC50 [16] | EC50 (rhinovirus A2) | CC50 [17] | EC50 (Influenza B virus) | CC50 [18] | CC50 [19] | EC50 (human papillomavirus 11) | other results |
| --- | --- | --- | --- | --- | --- | --- | --- | --- | --- | --- | --- | --- | --- | --- | --- | --- | --- | --- | --- | --- | --- |
| COC(=O)[C@]1(C)CCC[C@]2(C)[C@H]3C[C@H]4C(C(C)C)=C[C@]3(CC[C@H]21)[C@@H]1/C(=N/O)CCC2(OCCO2)[C@@H]14 | 3.2 µM | > 9.8 µM | 3.2 µM | 0.2% | < 1 | 1 | 1 | > 2.4 µM | 20 µM | > 10 µM | > 10 µM | 3.2 µM | 97.9% | < 50 µM | 3.2 µM | 2.4 µM | 3.2 µM | 9.8 µM | 3.3 µM | > 50 µM | EC50 [4]: 3.2 µM; CC50 [6]: 3.3 µM; EC50 [9]: > 2.9 µM; selectivity ratio [12]: 1; CC50 [13]: 2.9 µM; selectivity ratio [14]: 1 |
| COC(=O)[C@H]1[C@@H](C(=O)OC)C2(C(=O)OC)CC[C@@H]3[C@](C)(CCC[C@@]3(C)C(=O)OC)[C@H]2C[C@H]1C(=O)C(C)C (some centres undefined) | 3.2 µM | 32 µM | 32 µM | 88.1% | < 1 | 1 | 1.1 | > 30 µM | 189 µM | > 10 µM | > 10 µM | 3.5 µM | 0.6% | < 50 µM | 32 µM | 30 µM | 3.2 µM | 32 µM | 3.3 µM | > 50 µM | selectivity ratio [20]: 1; EC50 [4]: 32 µM; CC50 [6]: 33 µM; EC50 [9]: 32 µM; selectivity ratio [12]: 1; CC50 [13]: 33 µM; selectivity ratio [14]: 1; Ratio CC50/EC50 [21]: 30; selectivity ratio [22]: 1 |
| COC(=O)[C@H](C)NC(=O)[C@]1(C)CCC[C@]2(C)[C@H]3C[C@H]4C(C(C)C)=C[C@]3(CC[C@H]21)[C@@H]1C(=O)CCC(=O)[C@@H]14 | 31 µM | > 47 µM | 25 µM | 54% | > 1 | 1.1 | 1.5 | 30 µM | 86 µM | > 10 µM | > 10 µM | 33 µM | 60.8% | < 25 µM | > 25 µM | 32 µM | 22 µM | 47 µM | 33 µM | < 25 µM | selectivity ratio [23]: 1.1; Ratio CC50/EC50 [21]: 20 |
| COC(=O)[C@]1(C)CCC[C@]2(C)[C@H]3C[C@H]4C(C(C)C)=C[C@]3(CC[C@H]21)[C@H]1[C@@H]4[C@@H](OC(=O)CCC(=O)O)CC[C@@H]1OC(=O)CCC(=O)O | 3.2 µM | > 10 µM | 33 µM | 6.4% | < 1 | 1 | 1.1 | 3.2 µM | 21 µM | > 10 µM | > 10 µM | 3.4 µM | 96.6% | < 50 µM | 31 µM | 3.6 µM | 3.1 µM | 10 µM | 3.2 µM | > 50 µM | selectivity ratio [23]: 1.1; selectivity ratio [14]: 1.1 |
| COC(=O)[C@]1(C)CCC[C@]2(C)[C@H]3CC4C(C(C)C)=C[C@]3(CC[C@H]21)[C@@H]1NC(=O)CC[C@H](O)[C@H]41 | > 28 µM | > 29 µM | 28 µM | 102% | > 1 |  | 1.5 | 6.3 µM | 58 µM | > 10 µM | > 10 µM | 35 µM | 97.3% | < 50 µM | > 28 µM | 32 µM | 24 µM | 29 µM | 28 µM | < 50 µM | selectivity ratio [23]: 5.1; EC50 [4]: > 28 µM; CC50 [6]: 28 µM; EC50 [9]: 32 µM; CC50 [13]: 33 µM; selectivity ratio [22]: 1 |
